Experimental data as given in ChEMBL document CHEMBL4680221, “Discovery of pyrazole derivatives as cellular active inhibitors of histone lysine specific demethylase 5B (KDM5B/JARID1B)” (Eur J Med Chem, 2020).

Key:
[1] = target: Lysine-specific demethylase 5A (Homo sapiens, UniProt P29375); assay: Inhibition of KDM5A (unknown origin)
[2] = target: Lysine-specific demethylase 6B (Homo sapiens, UniProt O15054); assay: Inhibition of KDM6B (unknown origin) at 0.25 uM relative to control
[3] = target: T1, Lysine-specific demethylase 4C (Homo sapiens, UniProt Q9H3R0); assay: Inhibition of KDM4C (unknown origin)
T1 sequence (Q9H3R0 whole entry): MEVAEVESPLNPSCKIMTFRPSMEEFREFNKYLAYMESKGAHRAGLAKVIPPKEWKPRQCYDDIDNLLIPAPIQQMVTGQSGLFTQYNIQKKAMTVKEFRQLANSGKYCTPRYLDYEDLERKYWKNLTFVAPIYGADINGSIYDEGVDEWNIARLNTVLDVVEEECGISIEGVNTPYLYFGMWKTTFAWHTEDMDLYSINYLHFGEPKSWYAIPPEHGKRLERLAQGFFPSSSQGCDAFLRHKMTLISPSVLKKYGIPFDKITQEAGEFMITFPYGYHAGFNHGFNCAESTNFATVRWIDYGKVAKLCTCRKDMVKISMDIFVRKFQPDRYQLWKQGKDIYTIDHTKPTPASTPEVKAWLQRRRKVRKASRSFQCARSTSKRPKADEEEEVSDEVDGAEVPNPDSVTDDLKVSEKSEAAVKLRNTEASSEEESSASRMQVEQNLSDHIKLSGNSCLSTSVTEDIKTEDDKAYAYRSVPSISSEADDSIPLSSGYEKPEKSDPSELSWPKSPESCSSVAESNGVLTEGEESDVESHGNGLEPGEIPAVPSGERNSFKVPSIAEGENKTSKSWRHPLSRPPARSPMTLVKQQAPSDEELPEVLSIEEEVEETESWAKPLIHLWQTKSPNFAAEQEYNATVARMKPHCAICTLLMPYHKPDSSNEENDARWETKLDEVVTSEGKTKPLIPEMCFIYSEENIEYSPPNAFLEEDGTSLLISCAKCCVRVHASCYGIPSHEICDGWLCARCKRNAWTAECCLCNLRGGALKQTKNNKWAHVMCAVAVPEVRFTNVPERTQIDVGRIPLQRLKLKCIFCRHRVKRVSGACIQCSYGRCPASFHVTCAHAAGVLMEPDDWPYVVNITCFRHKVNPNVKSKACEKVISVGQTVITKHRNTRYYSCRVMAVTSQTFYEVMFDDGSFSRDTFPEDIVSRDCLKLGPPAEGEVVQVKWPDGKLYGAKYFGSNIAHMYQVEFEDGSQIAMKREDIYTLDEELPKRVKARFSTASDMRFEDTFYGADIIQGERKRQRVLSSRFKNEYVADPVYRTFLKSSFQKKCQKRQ

[4] = target: T2, Lysine-specific demethylase 4C (Homo sapiens) (UniProt Q9H3R0); assay: Inhibition of KDM4C (unknown origin) at 0.25 uM relative to control
T2 sequence (whole entry): T1 sequence (Q9H3R0 whole entry)

[5] = target: T3, Lysine-specific demethylase 5B (Homo sapiens, UniProt Q9UGL1); assay: Inhibition of KDM5B in human MKN-45 cells assessed as increase in H3K4me3 accumulation measured after 5 days by Hoechst 33342 staining based immunofluorescence assay; type: cell-based; details: time 5.0 day
Outline: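 MKN45 cells were seeded and left 24 h, then treated for 5 days. Cells were fixed in 4% paraformaldehyde, permeabilised with 0.1% Triton X-100 for 20 min and blocked with 5% BSA for 1 h. H3K4me2 or H3K4me3 primary antibody was applied at 4°C overnight, followed by Alexa Fluor 488 secondary and Hoechst 33342 (5 µg/mL) nuclear stain. Signal was quantified by high content imaging; three independent experiments.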

[6] = target: T4, Lysine-specific demethylase 4A (Homo sapiens) (UniProt O75164); assay: Inhibition of KDM4A (unknown origin) at 0.25 uM relative to control
T4 sequence (whole entry): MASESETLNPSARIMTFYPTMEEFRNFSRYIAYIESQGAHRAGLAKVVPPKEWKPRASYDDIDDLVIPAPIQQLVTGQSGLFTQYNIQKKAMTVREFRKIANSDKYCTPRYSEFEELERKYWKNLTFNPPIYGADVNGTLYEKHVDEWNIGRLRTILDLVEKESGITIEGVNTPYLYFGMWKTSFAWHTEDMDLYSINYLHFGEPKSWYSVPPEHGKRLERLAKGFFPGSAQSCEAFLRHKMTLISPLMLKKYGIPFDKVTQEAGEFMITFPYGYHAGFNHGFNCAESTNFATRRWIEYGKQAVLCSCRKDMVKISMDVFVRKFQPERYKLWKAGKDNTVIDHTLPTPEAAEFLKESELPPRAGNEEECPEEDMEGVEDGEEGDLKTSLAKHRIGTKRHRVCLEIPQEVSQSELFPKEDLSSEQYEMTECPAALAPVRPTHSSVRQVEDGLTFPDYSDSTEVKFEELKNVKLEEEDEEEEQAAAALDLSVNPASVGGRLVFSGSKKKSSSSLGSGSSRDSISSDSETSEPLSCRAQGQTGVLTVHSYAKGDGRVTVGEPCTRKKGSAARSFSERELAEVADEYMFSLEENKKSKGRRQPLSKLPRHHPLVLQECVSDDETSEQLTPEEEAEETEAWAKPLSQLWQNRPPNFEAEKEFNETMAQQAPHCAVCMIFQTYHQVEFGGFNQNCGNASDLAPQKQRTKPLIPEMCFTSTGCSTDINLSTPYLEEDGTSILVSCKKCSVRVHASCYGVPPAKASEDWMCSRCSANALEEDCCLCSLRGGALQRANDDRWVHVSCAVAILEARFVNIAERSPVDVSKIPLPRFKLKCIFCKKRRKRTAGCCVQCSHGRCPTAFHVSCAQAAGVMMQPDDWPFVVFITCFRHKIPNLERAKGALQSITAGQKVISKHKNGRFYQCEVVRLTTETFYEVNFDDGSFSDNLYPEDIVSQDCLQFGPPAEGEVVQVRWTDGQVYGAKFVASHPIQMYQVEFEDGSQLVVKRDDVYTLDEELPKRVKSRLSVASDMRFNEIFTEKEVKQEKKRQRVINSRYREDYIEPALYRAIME

[7] = target: T2, Lysine-specific demethylase 4C (Homo sapiens); assay: Inhibition of KDM4C (unknown origin) at 0.01 uM relative to control
[8] = target: Lysine-specific demethylase 5C (Homo sapiens, UniProt P41229); assay: Inhibition of KDM5C (unknown origin) at 0.25 uM relative to control
[9] = target: T3, Lysine-specific demethylase 5B; assay: Inhibition of recombinant human N-terminal FLAG-tagged KDM5B expressed in Sf9 insect cells using biotin-H3K4me as substrate by ALPHA
Outline: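 ALPHA demethylase assay. Recombinant KDM5B (4 nM) was preincubated with compound, then biotin-H3K4me3 peptide (64 nM) was added. Buffer: 10 μM α-KG, 100 μM ascorbate, 50 μM (NH4)2Fe(SO4)2, 50 mM HEPES pH 7.5, 0.01% Tween 20, 0.1% BSA. Read-out used streptavidin donor and H3K4me1-2 antibody acceptor beads. Data were normalized to blank control and IC50 fitted.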

T3 sequence (Q9UGL1 whole entry): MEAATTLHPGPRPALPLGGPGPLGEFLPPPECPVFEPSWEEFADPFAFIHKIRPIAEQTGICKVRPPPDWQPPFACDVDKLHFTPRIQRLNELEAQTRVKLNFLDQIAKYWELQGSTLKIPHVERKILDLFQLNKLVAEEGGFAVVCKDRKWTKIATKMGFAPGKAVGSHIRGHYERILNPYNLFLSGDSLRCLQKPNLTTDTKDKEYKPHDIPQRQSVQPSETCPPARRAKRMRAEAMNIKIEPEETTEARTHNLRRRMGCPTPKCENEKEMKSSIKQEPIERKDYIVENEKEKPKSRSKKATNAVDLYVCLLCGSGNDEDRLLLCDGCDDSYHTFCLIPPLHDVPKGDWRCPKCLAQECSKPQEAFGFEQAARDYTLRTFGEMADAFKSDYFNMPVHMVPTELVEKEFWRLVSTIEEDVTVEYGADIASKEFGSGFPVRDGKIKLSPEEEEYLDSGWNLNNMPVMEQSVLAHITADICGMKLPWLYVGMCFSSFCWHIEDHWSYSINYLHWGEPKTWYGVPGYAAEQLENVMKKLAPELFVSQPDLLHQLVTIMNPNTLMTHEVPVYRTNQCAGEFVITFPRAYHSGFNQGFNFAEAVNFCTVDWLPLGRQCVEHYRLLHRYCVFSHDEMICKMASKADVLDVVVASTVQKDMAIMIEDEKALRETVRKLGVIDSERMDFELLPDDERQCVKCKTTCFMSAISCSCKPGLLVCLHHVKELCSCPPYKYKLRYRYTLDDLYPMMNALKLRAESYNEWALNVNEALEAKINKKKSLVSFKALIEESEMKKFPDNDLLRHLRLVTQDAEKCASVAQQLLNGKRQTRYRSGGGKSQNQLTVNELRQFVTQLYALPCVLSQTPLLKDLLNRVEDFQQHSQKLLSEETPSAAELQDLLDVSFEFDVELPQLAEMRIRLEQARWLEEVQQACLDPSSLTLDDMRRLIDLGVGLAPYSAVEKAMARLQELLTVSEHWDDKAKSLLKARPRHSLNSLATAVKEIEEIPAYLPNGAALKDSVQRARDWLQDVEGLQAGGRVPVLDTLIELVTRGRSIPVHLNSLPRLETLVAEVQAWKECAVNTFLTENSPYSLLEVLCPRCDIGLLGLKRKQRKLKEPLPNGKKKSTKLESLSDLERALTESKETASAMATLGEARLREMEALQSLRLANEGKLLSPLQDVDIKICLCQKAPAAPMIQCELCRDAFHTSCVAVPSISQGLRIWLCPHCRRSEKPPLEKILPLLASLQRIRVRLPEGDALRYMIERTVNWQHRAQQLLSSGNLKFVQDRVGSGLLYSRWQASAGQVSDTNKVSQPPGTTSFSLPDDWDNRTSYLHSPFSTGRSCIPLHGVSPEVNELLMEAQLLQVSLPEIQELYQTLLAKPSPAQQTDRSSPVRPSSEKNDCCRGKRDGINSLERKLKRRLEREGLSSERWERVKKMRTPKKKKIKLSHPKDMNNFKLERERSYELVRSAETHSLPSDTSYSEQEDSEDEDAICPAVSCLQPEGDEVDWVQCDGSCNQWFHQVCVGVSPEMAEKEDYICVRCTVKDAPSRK
Chain of Lysine-specific demethylase 6B (O15054 whole entry): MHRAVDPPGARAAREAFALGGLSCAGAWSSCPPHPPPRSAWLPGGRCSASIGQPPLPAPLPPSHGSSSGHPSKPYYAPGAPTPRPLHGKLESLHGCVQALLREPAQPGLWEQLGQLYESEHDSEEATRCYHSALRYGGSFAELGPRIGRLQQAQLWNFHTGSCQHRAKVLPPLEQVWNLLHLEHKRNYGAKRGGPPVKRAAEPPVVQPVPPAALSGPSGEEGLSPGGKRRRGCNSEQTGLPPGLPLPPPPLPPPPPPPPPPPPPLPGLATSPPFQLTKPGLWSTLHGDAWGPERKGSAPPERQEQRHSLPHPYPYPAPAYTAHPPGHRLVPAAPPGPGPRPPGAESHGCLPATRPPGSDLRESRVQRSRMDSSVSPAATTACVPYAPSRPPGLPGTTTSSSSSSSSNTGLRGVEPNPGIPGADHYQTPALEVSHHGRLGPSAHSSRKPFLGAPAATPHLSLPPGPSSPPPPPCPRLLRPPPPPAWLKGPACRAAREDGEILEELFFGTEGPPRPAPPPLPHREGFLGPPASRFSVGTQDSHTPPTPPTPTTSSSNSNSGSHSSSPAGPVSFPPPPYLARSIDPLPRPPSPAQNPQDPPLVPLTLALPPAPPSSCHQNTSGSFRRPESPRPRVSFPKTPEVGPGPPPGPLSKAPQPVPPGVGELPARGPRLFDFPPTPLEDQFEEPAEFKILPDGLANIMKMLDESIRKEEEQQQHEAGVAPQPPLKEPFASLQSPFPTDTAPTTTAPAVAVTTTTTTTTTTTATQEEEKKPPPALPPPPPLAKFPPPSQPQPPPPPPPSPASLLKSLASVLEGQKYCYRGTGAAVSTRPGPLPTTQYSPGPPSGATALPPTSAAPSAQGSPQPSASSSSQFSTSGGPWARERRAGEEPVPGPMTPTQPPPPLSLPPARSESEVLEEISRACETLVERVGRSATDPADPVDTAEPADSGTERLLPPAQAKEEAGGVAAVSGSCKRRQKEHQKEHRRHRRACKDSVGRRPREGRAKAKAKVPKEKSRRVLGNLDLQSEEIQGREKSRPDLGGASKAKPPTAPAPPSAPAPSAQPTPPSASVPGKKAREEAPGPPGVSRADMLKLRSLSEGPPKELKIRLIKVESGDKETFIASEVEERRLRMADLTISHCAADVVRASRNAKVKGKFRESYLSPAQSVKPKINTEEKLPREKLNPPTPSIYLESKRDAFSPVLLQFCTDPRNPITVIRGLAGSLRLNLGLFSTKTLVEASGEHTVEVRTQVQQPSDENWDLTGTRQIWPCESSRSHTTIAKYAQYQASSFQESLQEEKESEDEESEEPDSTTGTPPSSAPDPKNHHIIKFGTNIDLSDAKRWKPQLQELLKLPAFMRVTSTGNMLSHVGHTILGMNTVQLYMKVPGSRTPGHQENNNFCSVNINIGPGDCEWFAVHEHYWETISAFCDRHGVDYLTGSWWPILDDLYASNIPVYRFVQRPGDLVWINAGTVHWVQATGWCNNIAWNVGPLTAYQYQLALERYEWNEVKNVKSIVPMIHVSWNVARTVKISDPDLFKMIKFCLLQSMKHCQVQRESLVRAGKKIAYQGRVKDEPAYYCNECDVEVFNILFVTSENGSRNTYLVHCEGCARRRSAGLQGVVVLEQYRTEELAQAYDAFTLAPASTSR
Chain of Lysine-specific demethylase 5A (P29375 whole entry): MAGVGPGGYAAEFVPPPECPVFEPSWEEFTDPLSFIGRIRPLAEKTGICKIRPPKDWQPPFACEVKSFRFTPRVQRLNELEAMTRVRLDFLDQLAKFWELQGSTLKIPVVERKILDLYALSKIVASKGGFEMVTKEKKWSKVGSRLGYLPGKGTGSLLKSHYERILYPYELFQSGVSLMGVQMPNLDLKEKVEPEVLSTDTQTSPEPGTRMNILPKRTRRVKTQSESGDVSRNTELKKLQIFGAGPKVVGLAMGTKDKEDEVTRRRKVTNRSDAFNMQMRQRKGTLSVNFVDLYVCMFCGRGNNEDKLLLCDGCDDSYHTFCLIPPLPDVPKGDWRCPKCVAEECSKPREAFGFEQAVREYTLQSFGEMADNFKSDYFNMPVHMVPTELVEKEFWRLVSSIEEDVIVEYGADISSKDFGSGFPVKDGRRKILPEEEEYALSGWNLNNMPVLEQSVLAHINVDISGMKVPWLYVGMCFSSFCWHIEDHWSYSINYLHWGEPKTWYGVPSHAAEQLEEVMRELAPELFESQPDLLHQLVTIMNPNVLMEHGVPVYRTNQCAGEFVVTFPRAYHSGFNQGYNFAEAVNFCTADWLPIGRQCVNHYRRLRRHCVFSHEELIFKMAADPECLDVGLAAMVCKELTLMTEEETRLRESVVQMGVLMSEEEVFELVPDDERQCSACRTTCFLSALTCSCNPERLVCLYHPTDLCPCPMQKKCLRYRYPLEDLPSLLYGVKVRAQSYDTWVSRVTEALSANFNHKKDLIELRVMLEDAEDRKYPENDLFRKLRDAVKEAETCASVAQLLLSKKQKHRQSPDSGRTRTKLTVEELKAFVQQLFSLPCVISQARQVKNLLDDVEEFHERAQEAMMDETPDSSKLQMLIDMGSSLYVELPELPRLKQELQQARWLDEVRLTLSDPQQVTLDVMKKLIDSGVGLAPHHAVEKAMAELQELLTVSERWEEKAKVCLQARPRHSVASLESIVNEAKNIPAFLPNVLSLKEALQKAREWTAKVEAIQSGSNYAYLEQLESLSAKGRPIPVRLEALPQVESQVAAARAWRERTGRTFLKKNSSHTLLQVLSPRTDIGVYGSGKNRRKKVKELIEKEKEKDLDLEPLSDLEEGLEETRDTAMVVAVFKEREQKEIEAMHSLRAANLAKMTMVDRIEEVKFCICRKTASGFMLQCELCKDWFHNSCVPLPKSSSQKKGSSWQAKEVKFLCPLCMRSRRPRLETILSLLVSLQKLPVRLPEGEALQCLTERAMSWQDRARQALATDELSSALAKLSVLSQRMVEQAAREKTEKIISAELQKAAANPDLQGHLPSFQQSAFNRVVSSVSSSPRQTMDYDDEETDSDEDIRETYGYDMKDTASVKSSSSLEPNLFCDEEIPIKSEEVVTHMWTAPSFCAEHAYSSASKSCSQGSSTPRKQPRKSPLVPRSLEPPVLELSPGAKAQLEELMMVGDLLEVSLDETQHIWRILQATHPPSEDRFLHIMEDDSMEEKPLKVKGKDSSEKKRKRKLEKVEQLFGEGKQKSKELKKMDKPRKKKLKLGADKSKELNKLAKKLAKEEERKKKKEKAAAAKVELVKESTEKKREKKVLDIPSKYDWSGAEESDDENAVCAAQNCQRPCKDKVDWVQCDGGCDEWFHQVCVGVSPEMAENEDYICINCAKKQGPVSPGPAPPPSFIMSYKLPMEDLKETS

COc1ccc(-n2cc(C(=O)NCC(C)(C)N3CCOCC3)c(-c3ccccc3)n2)cc1
IC50 [1]: 24.9 nM | inhibition [2]: 12.4% | IC50 [3]: 1110 nM | inhibition [4]: 39.4% | inhibition [5]: Dose-dependent effect | inhibition [6]: 29.4% | inhibition [7]: 3.52% | inhibition [8]: 62.1% | IC50 [9]: 24.4 nM
